Measured values pooled from the literature.
Protocols differ between the studies behind these lines.
Cell line: MOLM-13
Observed: cell growth or viability

| Structure (SMILES) | assay | conditions | quantity | value |
| --- | --- | --- | --- | --- |
| C[C@H](N)C(=O)Nc1ccccc1/N=c1\cc(-c2ccc3c(c2)OCCO3)oc2c(N)cccc12 | CCK-8 | 1 µM | inhibition | 3.7% |
| Fc1ccc(Oc2ccc(Nc3ccc4ncc(OCC5CCNCC5)nc4c3)cc2)cc1 | XTT | 7 days | EC50 | 1600 nM |
| Cc1cc2c(C(N)=O)cccc2n1-c1nc2c(c(NCc3ccccc3)n1)CCCN2 |  | 72 h | IC50 | 800 nM |
| c1cc(N2CCC(N3CCOCC3)CC2)ccc1Nc1ccc2ncc(OCC3CCNCC3)nc2c1 | XTT | 7 days | EC50 | > 30000 nM |
| O=C(Nc1ccccc1/N=c1\cc(-c2ccc3c(c2)OCCO3)oc2cc(F)ccc12)N1CCOCC1 | CCK-8 | 1 µM | inhibition | 2.91% |
| c1cc(N2CCCC2)ccc1-c1cc2ncc(OCC3CCNCC3)nc2cc1-c1ccc(N2CCCC2)cc1 | XTT | 7 days | EC50 | 1700 nM |
| CC(C)(C)c1cc(NC(=O)Nc2ccc(-c3cn4c(n3)sc3cc(OCCN5CCOCC5)ccc34)cc2)no1 |  | 72 h | GI50 | 9 nM |
| NCCCC(=O)Nc1ccccc1/N=c1\cc(-c2ccc3c(c2)OCO3)oc2ccccc12 | CCK-8 | 1 µM | inhibition | 0.08% |
| Cc1cc2c(C(=O)O)cccc2n1-c1nc2c(c(NCc3ccccc3)n1)CCCN2 |  | 72 h | IC50 | 400 nM |
| Cc1n[nH]c2ccc3nc(-c4ccc(C(=O)NCCN(C)C)cc4)c4c(c3c12)CCCCC4 |  | 72 h | GI50 | 187 nM |
| CC(C)(C)[C@H](N)C(=O)Nc1ccccc1/N=c1\cc(-c2ccc3c(c2)OCCO3)oc2cc(F)ccc12 | CCK-8 | 1 µM | inhibition | 6.65% |
| CN(C)CCNC(=O)c1ccc(-c2nc3ccc4[nH]ncc4c3c3c2CCCCC3)c(F)c1 |  | 72 h | GI50 | 51 nM |
| c1ccc(Oc2ccc(Nc3ccc4ncc(OCC5CCNCC5)nc4c3)cc2)cc1 | XTT | 7 days | EC50 | 1400 nM |
| CN(C)CCNC(=O)c1ccc(-c2nc3ccc4[nH]ncc4c3c3c2CCCCC3)cc1 |  | 72 h | GI50 | 84 nM |
| CCNc1nc2ccc(-c3c/c(=N\c4ccccc4NC(=O)CCN)c4ccccc4o3)cc2o1 | CCK-8 | 1 µM | inhibition | 12.2% |
